In brackets after ≈: the same amount, converted by molar mass.
Columns and labels:
Type in all cases: functional
[1] = tested on: Staphylococcus epidermidis; experiment: Antibacterial activity against methicillin-sensitive Staphylococcus epidermidis 09-6 after 18 to 24 hrs by twofold serial dilution method
In short: (§1)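 Standard twofold serial agar dilution method on agar media for MIC determination. Screened against representative Gram-positive and Gram-negative strains. Levofloxacin and GMFX served as control drugs.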

Escherichia coli [2] = experiment: Antibacterial activity against Escherichia coli 08-21 after 18 to 24 hrs by twofold serial dilution method
In short: (§2)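 MIC determined by the standard twofold serial dilution method on agar media, screening against Gram-positive and Gram-negative strains. Levofloxacin and gemifloxacin were run alongside as reference drugs.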

Klebsiella pneumoniae [3] = experiment: Antibacterial activity against Klebsiella pneumoniae 09-23 after 18 to 24 hrs by twofold serial dilution method; in short: as §2
[4] = tested on: Staphylococcus epidermidis; experiment: Antibacterial activity against methicillin-resistant Staphylococcus epidermidis 09-4 after 18 to 24 hrs by twofold serial dilution method; in short: as §1
[5] = tested on: Staphylococcus epidermidis; experiment: Antibacterial activity against methicillin-resistant Staphylococcus epidermidis 09-3 after 18 to 24 hrs by twofold serial dilution method; in short: as §1
Streptococcus pneumoniae [6] = experiment: Ratio of compound MIC to levofloxacin MIC for Streptococcus pneumoniae
Staphylococcus aureus [7] = experiment: Antibacterial activity against methicillin-sensitive Staphylococcus aureus 08-2 after 18 to 24 hrs by twofold serial dilution method; in short: as §1
Klebsiella pneumoniae [8] = experiment: Antibacterial activity against Klebsiella pneumoniae 09-22 after 18 to 24 hrs by twofold serial dilution method; in short: as §2
Streptococcus pneumoniae [9] = experiment: Antibacterial activity against Streptococcus pneumoniae 08-2 after 18 to 24 hrs by twofold serial dilution method; in short: as §2
Pseudomonas aeruginosa [10] = experiment: Antibacterial activity against Pseudomonas aeruginosa 09-33 after 18 to 24 hrs by twofold serial dilution method; in short: as §2
Staphylococcus aureus [11] = experiment: Antibacterial activity against methicillin-resistant Staphylococcus aureus 08-1 after 18 to 24 hrs by twofold serial dilution method; in short: as §1
Escherichia coli [12] = experiment: Antibacterial activity against Escherichia coli ATCC 25922 after 18 to 24 hrs by twofold serial dilution method; in short: as §2
Enterococcus faecium [13] = experiment: Antibacterial activity against Enterococcus faecium 08-2 after 18 to 24 hrs by twofold serial dilution method; in short: as §2
Streptococcus pneumoniae [14] = experiment: Antibacterial activity against Streptococcus pneumoniae 08-4 after 18 to 24 hrs by twofold serial dilution method; in short: as §2
Enterococcus faecium [15] = experiment: Antibacterial activity against Enterococcus faecium 08-7 after 18 to 24 hrs by twofold serial dilution method; in short: as §2
Pseudomonas aeruginosa [16] = experiment: Antibacterial activity against Pseudomonas aeruginosa 09-35 after 18 to 24 hrs by twofold serial dilution method; in short: as §2
Enterococcus faecalis [17] = experiment: Antibacterial activity against Enterococcus faecalis 08-12 after 18 to 24 hrs by twofold serial dilution method; in short: as §2
[18] = tested on: Staphylococcus epidermidis; experiment: Antibacterial activity against methicillin-sensitive Staphylococcus epidermidis 09-3 after 18 to 24 hrs by twofold serial dilution method; in short: as §1
Escherichia coli [19] = experiment: Antibacterial activity against Escherichia coli 08-22 after 18 to 24 hrs by twofold serial dilution method; in short: as §2
Pseudomonas aeruginosa [20] = experiment: Antibacterial activity against Pseudomonas aeruginosa ATCC 27853 after 18 to 24 hrs by twofold serial dilution method; in short: as §2
Pseudomonas aeruginosa [21] = experiment: Antibacterial activity against Pseudomonas aeruginosa 09-34 after 18 to 24 hrs by twofold serial dilution method; in short: as §2
Staphylococcus aureus [22] = experiment: Antibacterial activity against Staphylococcus aureus ATCC […] after 18 to 24 hrs by twofold serial dilution method; in short: as §2
Klebsiella pneumoniae [23] = experiment: Antibacterial activity against Klebsiella pneumoniae 09-21 after 18 to 24 hrs by twofold serial dilution method; in short: as §2
Enterococcus faecalis [24] = experiment: Antibacterial activity against Enterococcus faecalis 08-10 after 18 to 24 hrs by twofold serial dilution method; in short: as §2
Pseudomonas aeruginosa [25] = experiment: Antibacterial activity against Pseudomonas aeruginosa 09-32 after 18 to 24 hrs by twofold serial dilution method; in short: as §2
[26] = tested on: Staphylococcus epidermidis; experiment: Antibacterial activity against methicillin-resistant Staphylococcus epidermidis 09-2 after 18 to 24 hrs by twofold serial dilution method; in short: as §1
Klebsiella pneumoniae [27] = experiment: Ratio of compound MIC to gemifloxacin MIC for Klebsiella pneumoniae 09-22
Klebsiella pneumoniae [28] = experiment: Ratio of compound MIC to levofloxacin MIC for Klebsiella pneumoniae 09-22
Enterococcus faecium [29] = experiment: Ratio of compound MIC to gemifloxacin MIC for Enterococcus faecium 08-7
Enterococcus faecium [30] = experiment: Ratio of compound MIC to levofloxacin MIC for Enterococcus faecium 08-7

SMILES	MIC [1]	MIC (Escherichia coli [2])	MIC (Klebsiella pneumoniae [3])	MIC [4]	MIC [5]	MIC (Staphylococcus aureus [7])	MIC (Klebsiella pneumoniae [8])	MIC (Streptococcus pneumoniae [9])	MIC (Pseudomonas aeruginosa [10])	MIC (Staphylococcus aureus [11])	MIC (Escherichia coli [12])	MIC (Enterococcus faecium [13])	MIC (Streptococcus pneumoniae [14])	MIC (Enterococcus faecium [15])	MIC (Pseudomonas aeruginosa [16])	MIC (Enterococcus faecalis [17])	MIC [18]	MIC (Escherichia coli [19])	MIC (Pseudomonas aeruginosa [20])	MIC (Pseudomonas aeruginosa [21])	further results
CCO/N=C1\CN(c2nc3c(cc2F)c(=O)c(C(=O)O)cn3C2CC2)CC1/C(N)=N\O (stereo unspecified)	0.25 µg/mL (≈ 0.578 µM)	> 128 µg/mL	> 128 µg/mL	0.25 µg/mL (≈ 0.578 µM)	0.25 µg/mL (≈ 0.578 µM)	0.25 µg/mL (≈ 0.578 µM)	> 128 µg/mL	0.25 µg/mL (≈ 0.578 µM)	> 128 µg/mL	0.25 µg/mL (≈ 0.578 µM)	> 128 µg/mL	> 128 µg/mL	0.25 µg/mL (≈ 0.578 µM)	> 128 µg/mL	> 128 µg/mL	0.25 µg/mL (≈ 0.578 µM)	0.25 µg/mL (≈ 0.578 µM)	> 128 µg/mL	> 128 µg/mL	> 128 µg/mL	Ratio (Streptococcus pneumoniae [6]): 8; MIC (Staphylococcus aureus [22]): 0.25 µg/mL (≈ 0.578 µM); MIC (Klebsiella pneumoniae [23]): > 128 µg/mL; MIC (Enterococcus faecalis [24]): > 128 µg/mL; MIC (Pseudomonas aeruginosa [25]): > 128 µg/mL; MIC [26]: 0.25 µg/mL (≈ 0.578 µM)
CCO/N=C1\CN(c2c(F)cc3c(=O)c(C(=O)O)cn(CC)c3c2F)CC1/C(N)=N\OC (stereo unspecified)	0.25 µg/mL (≈ 0.554 µM)	> 128 µg/mL	> 128 µg/mL	0.125 µg/mL (≈ 0.277 µM)	0.25 µg/mL (≈ 0.554 µM)	8 µg/mL (≈ 17.7 µM)	8 µg/mL (≈ 17.7 µM)	0.25 µg/mL (≈ 0.554 µM)	> 128 µg/mL	0.25 µg/mL (≈ 0.554 µM)	> 128 µg/mL	> 128 µg/mL	0.25 µg/mL (≈ 0.554 µM)	> 128 µg/mL	> 128 µg/mL	> 128 µg/mL	0.125 µg/mL (≈ 0.277 µM)	> 128 µg/mL	128 µg/mL (≈ 284 µM)	> 128 µg/mL	Ratio (Streptococcus pneumoniae [6]): 8; MIC (Staphylococcus aureus [22]): 1 µg/mL (≈ 2.22 µM); MIC (Klebsiella pneumoniae [23]): > 128 µg/mL; MIC (Enterococcus faecalis [24]): > 128 µg/mL; MIC (Pseudomonas aeruginosa [25]): > 128 µg/mL; MIC [26]: 8 µg/mL (≈ 17.7 µM)
CCO/N=C(/N)C1CN(c2c(F)cc3c(=O)c(C(=O)O)cn4c3c2OC[C@@H]4C)C/C1=N\OC (stereo partly specified)	0.06 µg/mL (≈ 0.13 µM)	> 128 µg/mL	> 128 µg/mL	0.06 µg/mL (≈ 0.13 µM)	0.06 µg/mL (≈ 0.13 µM)	0.125 µg/mL (≈ 0.271 µM)	0.5 µg/mL (≈ 1.08 µM)	8 µg/mL (≈ 17.3 µM)	> 128 µg/mL	0.06 µg/mL (≈ 0.13 µM)	128 µg/mL (≈ 277 µM)	> 128 µg/mL	8 µg/mL (≈ 17.3 µM)	0.06 µg/mL (≈ 0.13 µM)	16 µg/mL (≈ 34.7 µM)	> 128 µg/mL	0.06 µg/mL (≈ 0.13 µM)	> 128 µg/mL	16 µg/mL (≈ 34.7 µM)	> 128 µg/mL	Ratio (Klebsiella pneumoniae [27]): 16; Ratio (Klebsiella pneumoniae [28]): 16; Ratio (Enterococcus faecium [29]): 32; Ratio (Enterococcus faecium [30]): 32; MIC (Staphylococcus aureus [22]): 0.125 µg/mL (≈ 0.271 µM); MIC (Klebsiella pneumoniae [23]): > 128 µg/mL; MIC (Enterococcus faecalis [24]): 128 µg/mL (≈ 277 µM); MIC (Pseudomonas aeruginosa [25]): 16 µg/mL (≈ 34.7 µM); MIC [26]: 0.06 µg/mL (≈ 0.13 µM)
CCO/N=C1\CN(c2c(F)cc3c(=O)c(C(=O)O)cn4c3c2OC[C@@H]4C)CC1/C(N)=N\OCC (stereo partly specified)	8 µg/mL (≈ 16.8 µM)	> 128 µg/mL	> 128 µg/mL	> 128 µg/mL	> 128 µg/mL	64 µg/mL (≈ 135 µM)	> 128 µg/mL	64 µg/mL (≈ 135 µM)	> 128 µg/mL	64 µg/mL (≈ 135 µM)	128 µg/mL (≈ 269 µM)	> 128 µg/mL	> 128 µg/mL	> 128 µg/mL	64 µg/mL (≈ 135 µM)	> 128 µg/mL	8 µg/mL (≈ 16.8 µM)	> 128 µg/mL	64 µg/mL (≈ 135 µM)	> 128 µg/mL	MIC (Staphylococcus aureus [22]): 1 µg/mL (≈ 2.1 µM); MIC (Klebsiella pneumoniae [23]): > 128 µg/mL; MIC (Enterococcus faecalis [24]): > 128 µg/mL; MIC (Pseudomonas aeruginosa [25]): 64 µg/mL (≈ 135 µM); MIC [26]: > 128 µg/mL
CCO/N=C(/N)C1CN(c2c(F)cc3c(=O)c(C(=O)O)cn(C4CC4)c3c2OC)C/C1=N\OC (stereo unspecified)	0.25 µg/mL (≈ 0.526 µM)	> 128 µg/mL	> 128 µg/mL	0.125 µg/mL (≈ 0.263 µM)	0.125 µg/mL (≈ 0.263 µM)	0.25 µg/mL (≈ 0.526 µM)	8 µg/mL (≈ 16.8 µM)	32 µg/mL (≈ 67.3 µM)	> 128 µg/mL	0.25 µg/mL (≈ 0.526 µM)	128 µg/mL (≈ 269 µM)	> 128 µg/mL	2 µg/mL (≈ 4.21 µM)	> 128 µg/mL	> 128 µg/mL	128 µg/mL (≈ 269 µM)	0.25 µg/mL (≈ 0.526 µM)	> 128 µg/mL	128 µg/mL (≈ 269 µM)	> 128 µg/mL	MIC (Staphylococcus aureus [22]): 0.25 µg/mL (≈ 0.526 µM); MIC (Klebsiella pneumoniae [23]): > 128 µg/mL; MIC (Enterococcus faecalis [24]): > 128 µg/mL; MIC (Pseudomonas aeruginosa [25]): > 128 µg/mL; MIC [26]: 0.5 µg/mL (≈ 1.05 µM)
CCO/N=C1\CN(c2c(F)cc3c(=O)c(C(=O)O)cn(C4CC4)c3c2OC)CC1/C(N)=N\O (stereo unspecified)	0.25 µg/mL (≈ 0.542 µM)	> 128 µg/mL	> 128 µg/mL	0.5 µg/mL (≈ 1.08 µM)	0.25 µg/mL (≈ 0.542 µM)	0.25 µg/mL (≈ 0.542 µM)	4 µg/mL (≈ 8.67 µM)	1 µg/mL (≈ 2.17 µM)	> 128 µg/mL	0.25 µg/mL (≈ 0.542 µM)	128 µg/mL (≈ 277 µM)	> 128 µg/mL	1 µg/mL (≈ 2.17 µM)	> 128 µg/mL	64 µg/mL (≈ 139 µM)	> 128 µg/mL	0.25 µg/mL (≈ 0.542 µM)	> 128 µg/mL	32 µg/mL (≈ 69.3 µM)	> 128 µg/mL	MIC (Staphylococcus aureus [22]): 0.25 µg/mL (≈ 0.542 µM); MIC (Klebsiella pneumoniae [23]): > 128 µg/mL; MIC (Enterococcus faecalis [24]): > 128 µg/mL; MIC (Pseudomonas aeruginosa [25]): 64 µg/mL (≈ 139 µM); MIC [26]: 0.5 µg/mL (≈ 1.08 µM)
CCO/N=C(/N)C1CN(c2nc3c(cc2F)c(=O)c(C(=O)O)cn3-c2ccc(F)cc2F)C/C1=N\OC (stereo unspecified)	0.25 µg/mL (≈ 0.482 µM)	> 128 µg/mL	> 128 µg/mL	0.25 µg/mL (≈ 0.482 µM)	0.25 µg/mL (≈ 0.482 µM)	0.25 µg/mL (≈ 0.482 µM)	32 µg/mL (≈ 61.7 µM)	> 128 µg/mL	> 128 µg/mL	0.25 µg/mL (≈ 0.482 µM)	> 128 µg/mL	> 128 µg/mL	> 128 µg/mL	> 128 µg/mL	> 128 µg/mL	> 128 µg/mL	0.125 µg/mL (≈ 0.241 µM)	> 128 µg/mL	> 128 µg/mL	> 128 µg/mL	MIC (Staphylococcus aureus [22]): 0.125 µg/mL (≈ 0.241 µM); MIC (Klebsiella pneumoniae [23]): > 128 µg/mL; MIC (Enterococcus faecalis [24]): > 128 µg/mL; MIC (Pseudomonas aeruginosa [25]): > 128 µg/mL; MIC [26]: 2 µg/mL (≈ 3.86 µM)

— ChEMBL document CHEMBL1287651, “Synthesis and in vitro antibacterial activity of fluoroquinolone derivatives containing 3-(N'-alkoxycarbamimidoyl)-4-(alkoxyimino) pyrrolidines” (2010)
